Data published in ChEMBL document CHEMBL3425429.
pIC50: −log10 of the molar value. Active and inactive are the calls of the source. The rule behind the calls is not given here.

Assays:
MDA-MB-231 [1] = assay: Induction of apoptosis in human MDA-MB-231 cells assessed as early apoptotic cells at 0.1 uM after 48 hrs by annexin V-FITC/propidium iodide staining-based flow cytometric analysis (reference value: […]); format: functional
MDA-MB-231 [2] = assay: Induction of apoptosis in human MDA-MB-231 cells assessed as late apoptotic cells at 0.1 uM after 48 hrs by annexin V-FITC/propidium iodide staining-based flow cytometric analysis (reference value: 4.25%); format: functional
MDA-MB-231 [3] = assay: Induction of apoptosis in human MDA-MB-231 cells assessed as viable cells at 0.1 uM after 48 hrs by annexin V-FITC/propidium iodide staining-based flow cytometric analysis (reference value: 94.4%); format: functional; settings: MDA-MB-231, 48 h, read-out: Activity
MDA-MB-231 [4] = assay: Antitumor activity against human MDA-MB-231 cells xenografted in SCID mouse assessed as tumor growth inhibition at 30 mg/kg/day, po qd administered for 18 days measured every 3 days during compound dosing relative to vehicle-treated control; format: functional; settings: read-out: TGI
Procedure, shortened: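 SCID mice (5–6 weeks) given subcutaneous injections of 5 ×10^6 MDA-MB-231 cells; at 150–200 mm3 tumors, randomized into 6 groups of 6; oral daily dosing (vehicle 25% PEG400 + 5% DMSO in sterile water), paclitaxel 10 mg/kg/week by tail vein; tumors measured every 3 days, volume = ab²/2; side effects monitored daily.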

Mus musculus [5] = assay: Toxicity in SCID mouse xenografted with human MDA-MB-231 cells at 7.5 to 15 mg/kg/day, po qd administered for 18 days measured everyday during compound dosing; format: organism-based; parameters: route oral; settings: in vivo, 432 h
Procedure, shortened: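 SCID mice (5–6 weeks) implanted subcutaneously with 100 μL of MDA-MB-231 suspension at 5 ×10^7 per mL. At 150–200 mm3 tumours, mice were randomised (6 per group) and dosed orally once daily for 18 days in water with 25% PEG400 plus 5% DMSO. Side effects were monitored daily.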

Mus musculus [6] = assay: In vivo inhibition of MEK phosphorylation in tumor of SCID mouse xenografted with human MDA-MB-231 cells at 30 mg/kg/day, po administered for 18 days measured post last dose by immunohistochemical analysis relative to vehicle-treated control; format: functional, organism-based
Procedure, shortened: (§1)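 SCID mice carrying subcutaneous MDA-MB-231 xenografts received oral dosing once daily for 18 days (vehicle 25% PEG400 plus 5% DMSO in sterile water); at the end, tumors formalin-fixed and paraffin-embedded, 4–8 μm sections immunostained (Ki67, phospho-proteins) or TUNEL/AP-Red labelled, and compared with control.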

MDA-MB-231 [7] = assay: Antitumor activity against human MDA-MB-231 cells xenografted in SCID mouse assessed as increase in number of apoptotic cells in tumor at 30 mg/kg/day, po administered for 18 days measured post last dose by TUNEL assay; format: functional, organism-based; procedure, shortened: as §1
[8] = Clearance in Sprague-Dawley rat at 10 mg/kg, po by LC/MS analysis; format: ADME, organism-based; parameters: dose 10 mg/kg, route oral; settings: in vivo
Procedure, shortened: (§2)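 Single oral gavage dose in male Sprague-Dawley rats fasted overnight; serial blood drawn via surgically placed jugular vein catheters at set times, plasma separated at once and measured by HPLC-MS/MS; noncompartmental parameters fitted; n=5.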

Rattus norvegicus = assay: Apparent volume of distribution at steady state in Sprague-Dawley rat at 10 mg/kg, po by LC/MS analysis; format: ADME, organism-based; parameters: dose 10 mg/kg, route oral; settings: in vivo; procedure, shortened: as §2
MDA-MB-231 [9] = assay: Antitumor activity against human MDA-MB-231 cells xenografted in mouse assessed as tumor growth inhibition at 40 mg/kg/day, po; format: functional, organism-based
Procedure, shortened: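 Oral daily dosing at 40 mg kg−1 d−1 began once MDA-MB-231 xenografts reached about 200 mm3; three mice per group; tumor volume tracked.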

[10] = molecular target: Tyrosine-protein kinase Yes (Homo sapiens, UniProt P07947); assay: Inhibition of human Yes
Tyrosine-protein kinase Yes, sequence (P07947 whole entry): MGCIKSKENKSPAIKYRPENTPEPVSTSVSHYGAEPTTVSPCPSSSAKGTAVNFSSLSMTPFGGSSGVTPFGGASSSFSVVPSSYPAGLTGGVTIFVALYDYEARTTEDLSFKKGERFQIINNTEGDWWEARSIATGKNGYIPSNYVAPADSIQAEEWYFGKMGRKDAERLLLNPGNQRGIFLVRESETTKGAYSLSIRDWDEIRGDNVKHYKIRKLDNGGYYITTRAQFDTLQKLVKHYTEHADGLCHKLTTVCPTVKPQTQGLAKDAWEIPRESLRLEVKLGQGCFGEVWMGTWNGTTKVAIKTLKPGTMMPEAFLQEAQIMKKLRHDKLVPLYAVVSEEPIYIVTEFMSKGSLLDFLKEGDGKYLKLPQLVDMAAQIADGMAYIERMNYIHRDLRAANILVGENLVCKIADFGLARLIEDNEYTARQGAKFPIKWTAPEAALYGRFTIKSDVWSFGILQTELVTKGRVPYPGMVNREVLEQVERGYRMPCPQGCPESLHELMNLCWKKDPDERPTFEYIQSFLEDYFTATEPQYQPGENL
Procedure, shortened: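 Recombinant human kinase assayed in Eurofins KinaseProfiler panel; IC50 reported as mean of two independent experiments.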

[11] = molecular target: Serine/threonine-protein kinase Chk1 (Homo sapiens, UniProt O14757); assay: Inhibition of human CHK1
Procedure, shortened: (§3)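 Recombinant human protein kinases screened through the Eurofins KinaseProfiler service. IC50 values are means of two independent experiments.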

Focal adhesion kinase 1 = Focal adhesion kinase 1 (Homo sapiens, UniProt Q05397); assay: Inhibition of human FAK; procedure, shortened: as §3
Focal adhesion kinase 1, sequence (Q05397 whole entry): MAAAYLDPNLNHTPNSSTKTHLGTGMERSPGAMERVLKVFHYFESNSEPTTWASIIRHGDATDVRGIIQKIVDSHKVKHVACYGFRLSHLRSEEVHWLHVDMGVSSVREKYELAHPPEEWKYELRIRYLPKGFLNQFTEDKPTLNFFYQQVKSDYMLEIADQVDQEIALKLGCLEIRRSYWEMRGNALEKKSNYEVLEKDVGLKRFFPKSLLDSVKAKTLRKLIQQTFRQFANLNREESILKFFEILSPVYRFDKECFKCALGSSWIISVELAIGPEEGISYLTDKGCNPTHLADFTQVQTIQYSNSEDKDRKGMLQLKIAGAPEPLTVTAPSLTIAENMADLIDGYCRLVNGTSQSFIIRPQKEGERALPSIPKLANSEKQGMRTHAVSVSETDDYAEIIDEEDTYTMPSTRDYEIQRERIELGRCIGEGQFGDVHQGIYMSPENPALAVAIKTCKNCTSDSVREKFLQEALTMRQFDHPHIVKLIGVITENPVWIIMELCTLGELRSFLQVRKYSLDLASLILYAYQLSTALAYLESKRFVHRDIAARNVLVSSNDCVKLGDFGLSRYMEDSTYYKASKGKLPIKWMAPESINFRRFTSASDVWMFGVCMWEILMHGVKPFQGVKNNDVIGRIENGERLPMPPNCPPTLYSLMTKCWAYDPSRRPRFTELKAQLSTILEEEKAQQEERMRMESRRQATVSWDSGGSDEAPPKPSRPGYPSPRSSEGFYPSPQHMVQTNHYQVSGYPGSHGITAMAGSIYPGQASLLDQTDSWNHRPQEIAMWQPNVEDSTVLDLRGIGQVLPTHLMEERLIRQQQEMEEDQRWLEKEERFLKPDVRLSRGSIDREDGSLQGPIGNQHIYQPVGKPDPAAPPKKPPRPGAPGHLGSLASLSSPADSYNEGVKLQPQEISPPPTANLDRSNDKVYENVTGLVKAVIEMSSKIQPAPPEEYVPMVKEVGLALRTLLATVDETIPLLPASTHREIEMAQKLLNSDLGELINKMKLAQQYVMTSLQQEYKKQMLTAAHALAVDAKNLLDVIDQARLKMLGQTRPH

[12] = molecular target: Glycogen synthase kinase-3 beta (Homo sapiens, UniProt P49841); assay: Inhibition of human GSK3beta; procedure, shortened: as §3
Glycogen synthase kinase-3 beta, sequence (P49841 whole entry): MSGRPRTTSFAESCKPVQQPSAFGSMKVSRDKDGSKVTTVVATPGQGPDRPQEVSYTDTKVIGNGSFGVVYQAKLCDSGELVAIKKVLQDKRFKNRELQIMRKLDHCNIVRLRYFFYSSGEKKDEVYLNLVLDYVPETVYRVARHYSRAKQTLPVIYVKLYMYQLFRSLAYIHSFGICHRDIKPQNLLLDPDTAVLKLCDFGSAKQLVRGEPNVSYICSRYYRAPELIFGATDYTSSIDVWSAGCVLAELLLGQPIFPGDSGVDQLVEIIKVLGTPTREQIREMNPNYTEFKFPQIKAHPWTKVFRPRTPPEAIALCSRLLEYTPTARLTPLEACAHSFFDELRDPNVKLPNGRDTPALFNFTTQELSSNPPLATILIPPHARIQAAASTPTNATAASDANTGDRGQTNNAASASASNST

[13] = molecular target: Mitogen-activated protein kinase 8 (Homo sapiens, UniProt P45983); assay: Inhibition of human JNK1alpha1; procedure, shortened: as §3
Mitogen-activated protein kinase 8, sequence (P45983 whole entry, looked up): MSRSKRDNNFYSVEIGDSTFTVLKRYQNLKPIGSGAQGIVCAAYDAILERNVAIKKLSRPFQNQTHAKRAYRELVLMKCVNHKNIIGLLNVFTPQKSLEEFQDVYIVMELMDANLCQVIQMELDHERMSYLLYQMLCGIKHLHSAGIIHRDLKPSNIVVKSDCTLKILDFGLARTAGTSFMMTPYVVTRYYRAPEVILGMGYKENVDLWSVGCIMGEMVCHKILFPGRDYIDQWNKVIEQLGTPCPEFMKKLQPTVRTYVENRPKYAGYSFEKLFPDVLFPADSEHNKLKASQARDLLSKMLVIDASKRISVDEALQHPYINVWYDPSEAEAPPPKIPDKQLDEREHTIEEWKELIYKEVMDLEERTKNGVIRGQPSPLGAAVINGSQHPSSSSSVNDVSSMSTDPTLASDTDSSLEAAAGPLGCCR

[14] = molecular target: Dual specificity mitogen-activated protein kinase kinase 1 (Homo sapiens, UniProt Q02750); assay: Inhibition of human MEK1; procedure, shortened: as §3
Dual specificity mitogen-activated protein kinase kinase 1, sequence (Q02750 whole entry): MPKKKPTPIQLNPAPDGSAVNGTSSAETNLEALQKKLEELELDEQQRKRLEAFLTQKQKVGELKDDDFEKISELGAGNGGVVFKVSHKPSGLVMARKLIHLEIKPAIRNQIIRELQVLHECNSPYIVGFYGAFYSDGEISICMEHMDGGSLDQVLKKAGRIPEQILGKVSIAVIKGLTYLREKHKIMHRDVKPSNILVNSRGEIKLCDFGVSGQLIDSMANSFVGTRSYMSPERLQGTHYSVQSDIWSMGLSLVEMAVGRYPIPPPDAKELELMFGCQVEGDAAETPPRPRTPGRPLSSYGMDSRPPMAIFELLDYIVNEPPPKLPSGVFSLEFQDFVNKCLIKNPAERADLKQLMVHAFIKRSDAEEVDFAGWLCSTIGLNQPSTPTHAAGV

[15] = molecular target: RAC-alpha serine/threonine-protein kinase (Homo sapiens, UniProt P31749); assay: Inhibition of human PKBalpha; procedure, shortened: as §3
RAC-alpha serine/threonine-protein kinase, sequence (P31749 whole entry, canonical isoform): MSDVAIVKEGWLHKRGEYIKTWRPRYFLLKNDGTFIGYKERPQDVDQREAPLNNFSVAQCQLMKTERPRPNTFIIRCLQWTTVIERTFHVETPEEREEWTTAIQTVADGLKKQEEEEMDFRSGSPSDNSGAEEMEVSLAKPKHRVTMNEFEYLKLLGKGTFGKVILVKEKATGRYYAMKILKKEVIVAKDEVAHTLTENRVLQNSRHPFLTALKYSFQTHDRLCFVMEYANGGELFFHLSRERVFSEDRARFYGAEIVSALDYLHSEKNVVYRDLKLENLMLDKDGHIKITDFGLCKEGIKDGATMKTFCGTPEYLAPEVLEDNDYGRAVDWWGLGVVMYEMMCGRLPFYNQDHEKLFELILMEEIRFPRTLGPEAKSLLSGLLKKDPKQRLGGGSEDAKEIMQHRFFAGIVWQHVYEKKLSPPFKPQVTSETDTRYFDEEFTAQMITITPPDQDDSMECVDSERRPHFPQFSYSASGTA

[16] = molecular target: Phosphatidylinositol 4,5-bisphosphate 3-kinase catalytic subunit alpha isoform (Homo sapiens, UniProt P42336); assay: Inhibition of human PI3Kalpha; procedure, shortened: as §3
Phosphatidylinositol 4,5-bisphosphate 3-kinase catalytic subunit alpha isoform, sequence (P42336 whole entry, canonical isoform): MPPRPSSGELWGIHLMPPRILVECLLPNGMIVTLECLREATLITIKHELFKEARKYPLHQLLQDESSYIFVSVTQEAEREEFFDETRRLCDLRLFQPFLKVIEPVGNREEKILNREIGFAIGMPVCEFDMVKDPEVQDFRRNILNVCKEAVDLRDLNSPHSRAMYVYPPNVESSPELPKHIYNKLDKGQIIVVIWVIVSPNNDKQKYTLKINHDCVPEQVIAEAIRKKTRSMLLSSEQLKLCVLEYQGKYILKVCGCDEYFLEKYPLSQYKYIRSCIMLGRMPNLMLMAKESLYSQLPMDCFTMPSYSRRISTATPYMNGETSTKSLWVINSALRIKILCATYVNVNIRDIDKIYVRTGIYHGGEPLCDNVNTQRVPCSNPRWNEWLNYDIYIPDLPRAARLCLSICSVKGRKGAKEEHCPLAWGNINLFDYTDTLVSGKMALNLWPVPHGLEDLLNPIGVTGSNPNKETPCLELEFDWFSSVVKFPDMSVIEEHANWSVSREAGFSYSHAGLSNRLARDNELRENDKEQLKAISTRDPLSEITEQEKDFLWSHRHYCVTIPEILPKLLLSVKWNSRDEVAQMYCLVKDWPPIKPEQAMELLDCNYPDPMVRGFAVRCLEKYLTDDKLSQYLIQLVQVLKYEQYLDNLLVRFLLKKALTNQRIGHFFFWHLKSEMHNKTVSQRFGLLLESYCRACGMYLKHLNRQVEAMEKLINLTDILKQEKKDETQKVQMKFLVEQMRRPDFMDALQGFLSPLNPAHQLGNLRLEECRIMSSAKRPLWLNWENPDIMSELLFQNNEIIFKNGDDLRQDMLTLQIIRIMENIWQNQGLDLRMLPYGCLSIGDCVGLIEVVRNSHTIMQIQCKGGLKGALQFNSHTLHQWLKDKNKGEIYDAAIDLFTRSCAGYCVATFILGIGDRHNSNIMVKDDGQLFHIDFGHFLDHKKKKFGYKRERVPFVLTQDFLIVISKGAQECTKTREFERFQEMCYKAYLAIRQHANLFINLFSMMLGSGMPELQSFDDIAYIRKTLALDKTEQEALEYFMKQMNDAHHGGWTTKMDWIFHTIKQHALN

[17] = Cytotoxicity against human MDA-MB-436 cells assessed as cell viability after 72 hrs by MTT assay; format: functional, cell-based; settings: MDA-MB-436, 72 h
MDA-MB-453 = assay: Cytotoxicity against human MDA-MB-453 cells assessed as cell viability after 72 hrs by MTT assay; format: functional, cell-based; settings: MDA-MB-453, 72 h
BT-474 = assay: Cytotoxicity against human BT474 cells assessed as cell viability after 72 hrs by MTT assay; format: functional, cell-based; settings: BT-474, 72 h
[18] = Cytotoxicity against human HBL1 cells assessed as cell viability after 72 hrs by MTT assay; format: functional, cell-based; settings: HBL1, 72 h
Ramos = assay: Cytotoxicity against human Ramos cells assessed as cell viability after 72 hrs by MTT assay; format: functional, cell-based
MDA-MB-231 [19] = assay: Induction of apoptosis in human MDA-MB-231 cells assessed as late apoptotic cells at 0.1 uM after 24 hrs by annexin V-FITC/propidium iodide staining-based flow cytometric analysis (reference value: 2.67%); format: functional
MDA-MB-231 [20] = assay: Induction of apoptosis in human MDA-MB-231 cells assessed as viable cells at 0.1 uM after 24 hrs by annexin V-FITC/propidium iodide staining-based flow cytometric analysis (reference value: 95.5%); format: functional; settings: MDA-MB-231, 24 h, read-out: Activity
MDA-MB-231 [21] = assay: Induction of apoptosis in human MDA-MB-231 cells assessed as late apoptotic cells at 0.3 uM after 24 hrs by annexin V-FITC/propidium iodide staining-based flow cytometric analysis (reference value: 2.67%); format: functional
MDA-MB-231 [22] = assay: Induction of apoptosis in human MDA-MB-231 cells assessed as early apoptotic cells at 0.03 uM after 48 hrs by annexin V-FITC/propidium iodide staining-based flow cytometric analysis (reference value: […]); format: functional
[23] = molecular target: Proto-oncogene tyrosine-protein kinase Src (Homo sapiens, UniProt P12931)
Proto-oncogene tyrosine-protein kinase Src, sequence (P12931 2-536 limits assumed): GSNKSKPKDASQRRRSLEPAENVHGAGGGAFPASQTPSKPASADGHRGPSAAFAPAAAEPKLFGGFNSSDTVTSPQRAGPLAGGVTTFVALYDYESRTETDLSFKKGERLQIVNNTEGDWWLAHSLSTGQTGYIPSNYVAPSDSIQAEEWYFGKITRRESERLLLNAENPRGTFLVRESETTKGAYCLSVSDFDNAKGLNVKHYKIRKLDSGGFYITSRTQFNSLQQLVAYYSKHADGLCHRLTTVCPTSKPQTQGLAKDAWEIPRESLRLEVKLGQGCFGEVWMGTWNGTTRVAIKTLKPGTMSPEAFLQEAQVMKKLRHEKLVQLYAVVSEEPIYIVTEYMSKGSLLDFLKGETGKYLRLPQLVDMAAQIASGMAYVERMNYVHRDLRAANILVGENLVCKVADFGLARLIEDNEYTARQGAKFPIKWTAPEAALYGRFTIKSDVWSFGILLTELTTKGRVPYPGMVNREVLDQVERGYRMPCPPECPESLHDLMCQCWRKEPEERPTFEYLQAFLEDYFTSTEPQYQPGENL

MDA-MB-231 [24] = assay: cells; settings: Homo sapiens, MDA-MB-231, 72 h

CCn1nc(C#Cc2cc(C(=O)Nc3ccc(CN4CCN(C)CC4)c(C(F)(F)F)c3)ccc2C)c2c(N)ncnc21
Activity (MDA-MB-231 [1]): 13.9%
Activity (MDA-MB-231 [2]): 15.9%
viability at 0.1 µM (MDA-MB-231 [3]): 69.2%
inhibition in vivo at 30 mg/kg/day (MDA-MB-231 [4]): > 100%
Activity (Mus musculus [5]): Non-toxic
inhibition (Mus musculus [6]): Active
Activity (MDA-MB-231 [7]): Active
CL/F [8]: 35 mL/min/kg
Vdss(app) (Rattus norvegicus): 38.57 L/kg
TGI (MDA-MB-231 [9]): Active
pIC50 [10]: 9.10
pIC50 [11]: < 5.00
pIC50 (Focal adhesion kinase 1): < 5.00
pIC50 [12]: < 5.00
pIC50 [13]: < 5.00
pIC50 [14]: < 5.00
pIC50 [15]: < 5.00
pIC50 [16]: < 5.00
pIC50 [17]: 6.50
pIC50 (MDA-MB-453): 6.49
pIC50 (BT-474): < 5.00
pIC50 [18]: 5.00
pIC50 (Ramos): 5.00
Activity (MDA-MB-231 [19]): 10.4%
viability at 0.1 µM (MDA-MB-231 [20]): 79.1%
Activity (MDA-MB-231 [21]): 15.5%
Activity (MDA-MB-231 [22]): 3.23%
pIC50 [23]: 7.52
pIC50 (MDA-MB-231 [24]): 7.96
